Calls of active or inactive are those of the source. The rule behind the calls is not given here.
Legend:
[1] = biological target: T1, Prostaglandin G/H synthase 2 (Homo sapiens) (UniProt P35354); assay: Inhibition of COX2 in differentiated human THP1 cells assessed as […] LPS-induced COX2 gene expression at 50 ug/ml preincubated for 1 hr followed by LPS induction measured after 3 hrs by real-time PCR analysis; format: cell-based; details: THP-1
T1 sequence (whole entry): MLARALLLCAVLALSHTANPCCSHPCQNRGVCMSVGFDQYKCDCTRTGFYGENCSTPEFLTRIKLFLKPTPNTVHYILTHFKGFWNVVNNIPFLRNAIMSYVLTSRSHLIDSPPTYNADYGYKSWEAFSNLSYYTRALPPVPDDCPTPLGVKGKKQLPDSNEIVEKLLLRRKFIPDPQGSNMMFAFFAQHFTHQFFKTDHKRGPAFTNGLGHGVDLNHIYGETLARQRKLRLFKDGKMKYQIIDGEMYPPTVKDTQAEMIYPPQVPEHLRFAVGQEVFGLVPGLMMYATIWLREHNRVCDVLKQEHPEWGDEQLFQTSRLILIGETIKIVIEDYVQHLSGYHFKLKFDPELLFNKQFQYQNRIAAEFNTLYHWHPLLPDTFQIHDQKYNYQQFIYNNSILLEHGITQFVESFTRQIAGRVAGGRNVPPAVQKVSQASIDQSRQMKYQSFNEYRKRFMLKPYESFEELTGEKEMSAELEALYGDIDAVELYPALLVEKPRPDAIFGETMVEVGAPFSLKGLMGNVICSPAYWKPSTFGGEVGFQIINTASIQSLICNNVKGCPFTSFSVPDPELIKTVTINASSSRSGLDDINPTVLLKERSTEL
In short: (§1)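 THP-1 monocytes differentiated to macrophages with 12 nM PMA for 48 h. Cells were treated with compound ([…]) for 1 h, with 0.1% DMSO as calibrator. They were then stimulated with LPS O55:B5 at 7.5 ng/ml, except the DMSO well, for another 3 h. Cells were washed twice with cold PBS. Total RNA was extracted and reverse-transcribed. TaqMan qPCR was run in duplicate with GAPDH as reference.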

[2] = Downregulation of NF-kappaB1 gene expression in differentiated human THP1 cells stimulated with LPS at 50 ug/ml preincubated for 1 hr followed by LPS stimulation measured after 3 hrs by real-time PCR analysis; format: functional, cell-based; details: THP-1; in short: as §1
[3] = biological target: Prostaglandin G/H synthase 1 (Ovis aries) (UniProt P05979); assay: Inhibition of ram seminal vesicles COX-1 using arachidonic acid as substrate at 50 ug/ml preincubated for 5 mins followed by substrate addition after 20 mins by competitive PGE2 EIA method
Prostaglandin G/H synthase 1 (Ovis aries), sequence (P05979 whole entry, looked up): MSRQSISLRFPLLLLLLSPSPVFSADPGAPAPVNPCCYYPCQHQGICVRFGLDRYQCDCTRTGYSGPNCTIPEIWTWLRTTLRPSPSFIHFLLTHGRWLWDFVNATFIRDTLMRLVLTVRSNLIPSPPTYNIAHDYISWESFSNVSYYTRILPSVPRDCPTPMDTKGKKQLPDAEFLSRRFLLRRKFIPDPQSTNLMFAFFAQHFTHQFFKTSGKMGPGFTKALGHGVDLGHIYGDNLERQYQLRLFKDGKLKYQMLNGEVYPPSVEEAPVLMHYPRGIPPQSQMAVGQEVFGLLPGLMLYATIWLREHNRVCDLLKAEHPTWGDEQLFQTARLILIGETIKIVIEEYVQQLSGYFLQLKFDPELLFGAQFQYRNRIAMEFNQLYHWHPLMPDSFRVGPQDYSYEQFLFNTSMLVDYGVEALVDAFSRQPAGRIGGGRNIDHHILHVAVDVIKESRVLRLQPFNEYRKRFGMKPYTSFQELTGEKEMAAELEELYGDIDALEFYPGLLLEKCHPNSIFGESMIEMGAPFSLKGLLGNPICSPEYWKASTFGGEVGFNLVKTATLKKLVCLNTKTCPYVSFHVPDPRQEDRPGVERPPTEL

[4] = biological target: T2, Prostaglandin G/H synthase 2 (Ovis aries, UniProt P79208); assay: Inhibition of sheep placental cotyledons COX-2 using arachidonic acid as substrate preincubated for 5 mins followed by substrate addition after 20 mins by competitive PGE2 EIA method
T2 sequence (P79208 whole entry): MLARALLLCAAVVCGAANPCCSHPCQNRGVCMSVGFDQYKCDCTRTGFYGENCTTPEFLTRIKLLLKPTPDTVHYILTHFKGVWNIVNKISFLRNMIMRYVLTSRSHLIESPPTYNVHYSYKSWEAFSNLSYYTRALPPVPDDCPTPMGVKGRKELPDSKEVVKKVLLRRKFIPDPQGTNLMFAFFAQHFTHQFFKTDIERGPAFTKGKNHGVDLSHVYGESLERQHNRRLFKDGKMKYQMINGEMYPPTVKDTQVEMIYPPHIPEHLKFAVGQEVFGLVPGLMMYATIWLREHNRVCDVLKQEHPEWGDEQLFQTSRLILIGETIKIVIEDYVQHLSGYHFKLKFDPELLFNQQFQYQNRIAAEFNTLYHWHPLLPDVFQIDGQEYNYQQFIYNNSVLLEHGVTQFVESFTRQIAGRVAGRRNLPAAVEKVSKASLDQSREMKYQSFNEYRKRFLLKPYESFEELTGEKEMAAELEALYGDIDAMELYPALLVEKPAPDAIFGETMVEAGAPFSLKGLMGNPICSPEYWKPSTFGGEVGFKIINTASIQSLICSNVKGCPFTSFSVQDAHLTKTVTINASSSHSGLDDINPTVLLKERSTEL
In short: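 Purified sheep placental PGHS-2 at 0.2 units/well in 0.1 M Tris/HCl with 18 mM epinephrine hydrogen tartrate, hematin and Na EDTA. Samples were preincubated for 5 min at room temperature, then arachidonic acid in ethanol was added to start the reaction. After 20 min at 37 °C the reaction was stopped with 10% formic acid. PGE2 was measured by competitive EIA absorbance, and inhibition was calculated relative to a blank.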

Row | SMILES | inhibition [3] | IC50 [4] [µM] | inhibition [1] | Activity [2]
1 | CC1=CC(c2ccccc2)NC(=S)N1 (stereo unspecified) | inactive | – | Active | Active
2 | CC1=CC(c2ccccc2[N+](=O)[O-])NC(=S)N1 (racemic) | 53% | 50 | Active | Active
3 | CC1=CC(C(C)C)NC(=S)N1 (racemic) | inactive | – | – | –
4 | CC1=CC(c2ccc(C(F)(F)F)cc2)NC(=S)N1 (racemic) | 0.92% | – | – | –
5 | CC1=CC(c2ccc(Cl)cc2Cl)NC(=S)N1 (racemic) | inactive | – | – | –
6 | CC1=CC(c2ccc([N+](=O)[O-])cc2)NC(=S)N1 (racemic) | 29.8% | – | – | –
7 | CC1=CC(c2ccccc2Cl)NC(=S)N1 (racemic) | 3.06% | – | – | –

More lines, main results first:

Row | inhibition [3] | IC50 [4] [µM] | SMILES | inhibition [1] | Activity [2]
8 | 15.4% | – | CC1=CC(c2ccc(Br)cc2)NC(=S)N1 (racemic) | – | –
9 | 10.3% | – | CC1=CC(c2ccc(Cl)cc2)NC(=S)N1 (racemic) | – | –
10 | inactive | – | CC1=CC(c2ccc(F)cc2)NC(=S)N1 (racemic) | – | –
11 | 33.2% | – | COc1ccc(C2C=C(C)NC(=S)N2)cc1 (racemic) | – | –
